Assay outcomes: PubChem BioAssay, Sanford-Burnham Center for Chemical Genomics
This is a sample that favours compounds with a hit; in the whole collection about 2% have one here.
Scp-1 inhibitor: Scp-1 phosphatase inhibitors, primary screen, biochemical, colorimetric, uHTS; Recombinant Scp1, phosphopeptide, malachite green phosphate absorbance; inhibition, % at 20 µM; 340,000 compounds, 0.88% hits; AID 493091, 2011;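 active = inhibition above about 50% at 20 µM, limit read from the data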
Target sequence (Q9GZU7 76-261 limits assumed): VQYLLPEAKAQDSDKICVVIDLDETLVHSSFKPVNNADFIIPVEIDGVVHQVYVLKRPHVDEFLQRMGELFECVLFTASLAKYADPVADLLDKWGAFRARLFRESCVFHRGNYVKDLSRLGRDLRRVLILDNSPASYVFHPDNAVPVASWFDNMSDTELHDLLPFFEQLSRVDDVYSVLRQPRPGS
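Test system: SCP-1 phosphatase catalytic domain, residues 76-261; measured by: colorimetric phosphate reagent with accelerator and stabiliser, absorbance at 630 nm; timing: enzyme reaction 45 min at room temperature, colour 5 min, stabilisation 30 min; also added: Phosphorylated 17-residue peptide substrate; compound dosing: one concentration, 20 µM, with 1.0% DMSO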
LMPTP block: LMPTP phosphatase inhibitors, primary screen, biochemical, fluorescence intensity, uHTS. Low molecular weight phosphotyrosine protein phosphatase (Homo sapiens), P24666. AID 651560, 2012. inhibition, % at 20 µM. 360,000 compounds, 0.22% hits. recombinant LMPTP-A, OMFP fluorogenic substrate;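 active = compounds that cut the enzyme signal by at least half of the control window in the single-dose screen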
Target sequence (P24666 whole entry, looked up): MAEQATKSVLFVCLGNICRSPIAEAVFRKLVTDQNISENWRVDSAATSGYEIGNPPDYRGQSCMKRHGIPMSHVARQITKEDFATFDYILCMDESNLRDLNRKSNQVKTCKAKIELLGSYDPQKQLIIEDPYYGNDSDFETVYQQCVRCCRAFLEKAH
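Test system – LMPTP-A phosphatase enzyme · Quantity – 0.625 nM LMPTP-A final · Reagent – OMFP substrate, 400 µM final · Dosing – one test concentration per compound, 20 µM, with 3% DMSO overall · Timing – 50 min enzyme reaction at room temperature, protected from light · Detection – fluorescence intensity · Controls – substrate-only low control, DMSO enzyme-plus-substrate high control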
DNMT1 inh: human DNMT1 methyltransferase inhibitors, primary screen, biochemical, molecular beacon, fluorescence, HinP1I cleavage, uHTS; inhibition (reported as % activation of signal), % at 10 µM; 360,000 compounds, 0.83% hits; in the data active = inhibition above about 50%
SUMO1 PPI mod: modulators of SUMO1 protein-protein interactions, primary screen, biochemical, uHTS | Small ubiquitin-related modifier 1 (Homo sapiens), P63165 | SUMO1 binding to a labelled peptide, TR-FRET, 1 h | inhibition, % at 20 µM | 360,000 compounds, 0.33% hits; in the data active = inhibition above about 37%
Target sequence (P63165 whole entry, looked up): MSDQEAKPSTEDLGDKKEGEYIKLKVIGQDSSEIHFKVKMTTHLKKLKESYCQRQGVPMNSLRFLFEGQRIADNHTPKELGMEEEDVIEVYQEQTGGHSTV
STEP block: STEP phosphatase inhibitors, primary screen, biochemical, fluorescence intensity, uHTS; recombinant STEP, OMFP fluorogenic substrate; inhibition, % at 20 µM; 360,000 compounds, 0.25% hits; AID 588621, 2011;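 active = inhibition at 20 µM, scaled per plate between control wells, above about 37%, limit read from the data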
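Measure: Control-normalized % inhibition with plate pattern correction | Test system: STEP phosphatase, cell-free reaction | Medium: pH 6.0 Bis-Tris with DTT and Tween 20 | Technique: Fluorescence, 480/540 nm | Times: Reaction 20 min, ambient temperature | Doses: Single compound dose of 20 µM, 1% DMSO final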
CSN inh: inhibitors of CSN-mediated cullin deneddylation, primary screen, biochemical, fluorescence polarization, uHTS. inhibition, % at 12.5 µM. Purified CSN, SCF-Nedd8-OG deneddylation. COP9 signalosome complex subunit 5 (Homo sapiens), Q92905. 360,000 compounds, 0.38% hits. AID 651999, 2013;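 active = pattern-corrected inhibition above about 35%, with an unprinted fluorescence ratio check between 0.5 and 1.5, limit read from the data, passing the limit was not always enough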
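Test system: Human Csn5 produced in HEK293T cells | Compound: 12.5 µM single point | Times: 90 min, room temperature | Signal: Fluorescence polarization readout | Read-out basis: % inhibition of substrate cleavage by Csn5 | Controls: no-enzyme wells high, enzyme-with-substrate wells low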
Hits are given with their value.

Screening CCOc1ccc(N2CC(C(=O)N3CCc4ccccc43)CC2=O)cc1 (stereo not drawn) returned Scp-1 inhibitor inactive, LMPTP block inactive, DNMT1 inh inactive, SUMO1 PPI mod inactive, STEP block inactive and CSN inh inactive.
`COCCNc1nc(NCc2ccc(C(C)C)cc2)c2sccc2n1` gave LMPTP block 51, DNMT1 inh inactive, SUMO1 PPI mod inactive, STEP block inactive and CSN inh inactive.
For CN1CCN(S(=O)(=O)c2ccc(Oc3ccc(F)c(Cl)c3)nc2)CC1 the results were Scp-1 inhibitor inactive, LMPTP block inactive, DNMT1 inh inactive, SUMO1 PPI mod inactive, STEP block inactive and CSN inh inactive.
`O=C1C=C(N2CCOCC2)c2ccccc2C1=O` gave Scp-1 inhibitor inactive, LMPTP block inactive, DNMT1 inh 81.7, SUMO1 PPI mod 39.9, STEP block inactive and CSN inh inactive.
`Cc1c(C(=O)NCCN2CCCC(O)C2)oc2c(F)cccc12` (stereo not drawn) gave Scp-1 inhibitor inactive, LMPTP block inactive, DNMT1 inh inactive, SUMO1 PPI mod inactive, STEP block inactive and CSN inh inactive.
CN1CCN(c2cc(C(F)(F)F)nc3ccc(F)cc23)CC1 was read as Scp-1 inhibitor inactive, LMPTP block inactive, DNMT1 inh inactive, SUMO1 PPI mod inactive, STEP block inactive and CSN inh inactive.
For COc1ccc(Cc2nnc(SC)[nH]c2=O)cc1OC the results were Scp-1 inhibitor inactive, LMPTP block inactive, DNMT1 inh inactive, SUMO1 PPI mod 42, STEP block inactive and CSN inh inactive.
`O=C(CN1C(=O)NC2(CCCC2)C1=O)Nc1cc(Cl)ccc1Oc1ccccc1` gave Scp-1 inhibitor inactive, LMPTP block inactive, DNMT1 inh inactive, SUMO1 PPI mod 40, STEP block inactive and CSN inh inactive.
O=C(c1ccc(-c2ccccc2)cc1)N1CCN(c2ccc3c(c2)C2CC3CCN2C(=O)OCc2ccccc2)CC1 (stereo not drawn) was read as LMPTP block inactive, DNMT1 inh inactive, SUMO1 PPI mod inactive, STEP block inactive and CSN inh 113.
Screening Cc1ccc(SCCc2cc[n+](CC(=O)c3ccccc3)cc2)cc1 returned Scp-1 inhibitor inactive, LMPTP block inactive, DNMT1 inh inactive, SUMO1 PPI mod inactive, STEP block inactive and CSN inh inactive.
COc1ccc(C2(C)NC(=O)N(CC(=O)Nc3ccc4[nH]c(=O)[nH]c4c3)C2=O)cc1 (stereo not drawn) was read as Scp-1 inhibitor inactive, LMPTP block inactive, DNMT1 inh inactive, SUMO1 PPI mod inactive, STEP block inactive and CSN inh inactive.
Screening O=C(Nc1nc2ccc(SC(F)F)cc2s1)c1ccc(NS(=O)(=O)c2ccc(F)c(F)c2)cc1 returned Scp-1 inhibitor inactive, LMPTP block inactive, DNMT1 inh inactive, SUMO1 PPI mod inactive, STEP block inactive and CSN inh inactive.
For CC(=O)c1cc(NC(=O)c2ccc(Cl)cc2)c(=O)oc1/C=C/N(C)C the results were Scp-1 inhibitor inactive, LMPTP block inactive, DNMT1 inh inactive, SUMO1 PPI mod inactive, STEP block inactive and CSN inh 55.
CC(C)N1CCc2c(sc(NC(=S)NC(=O)c3ccccc3)c2C#N)C1 was read as Scp-1 inhibitor inactive, LMPTP block inactive, DNMT1 inh inactive, SUMO1 PPI mod inactive, STEP block inactive and CSN inh 40.
Clc1cccc(Nc2nc(-c3ccncc3)nc3ccccc23)c1 was read as Scp-1 inhibitor inactive, LMPTP block inactive, DNMT1 inh inactive, SUMO1 PPI mod 61, STEP block inactive and CSN inh inactive.
For COCCCn1cnnc1SCc1nc2sc(C(C)=O)c(C)c2c(=O)[nH]1 the results were Scp-1 inhibitor inactive, LMPTP block inactive, DNMT1 inh inactive, SUMO1 PPI mod inactive, STEP block inactive and CSN inh inactive.
O=C(Oc1cccc(F)c1)c1ccc2c(=O)n3c(nc2c1)CCC3 was read as Scp-1 inhibitor inactive, LMPTP block inactive, DNMT1 inh inactive, SUMO1 PPI mod inactive, STEP block inactive and CSN inh inactive.
O=C(O)CCN1C(=O)/C(=C/c2cn(-c3ccccc3)nc2-c2cccs2)SC1=S was read as Scp-1 inhibitor inactive, LMPTP block 81, DNMT1 inh inactive, SUMO1 PPI mod inactive, STEP block 74 and CSN inh inactive.
Screening Cc1cccnc1NC(=O)c1ccc(OCc2c(C)noc2C)cc1 returned Scp-1 inhibitor inactive, LMPTP block inactive, DNMT1 inh inactive, SUMO1 PPI mod inactive, STEP block inactive and CSN inh inactive.
Screening CC1(c2ccc(Cl)cc2Cl)NC(=O)N(CC(=O)Nc2ccc3[nH]c(=O)[nH]c3c2)C1=O (stereo not drawn) returned Scp-1 inhibitor inactive, LMPTP block inactive, DNMT1 inh inactive, SUMO1 PPI mod 54, STEP block inactive and CSN inh inactive.
`CC(C)N(CCNCc1nnc(-c2ccccc2)o1)C(C)C` gave Scp-1 inhibitor inactive, LMPTP block inactive, DNMT1 inh inactive, SUMO1 PPI mod inactive, STEP block inactive and CSN inh inactive.
COc1ccccc1NC(=O)CC1S/C(=N/N=C(\C)C2CCCCC2)NC1=O (stereo not drawn) was read as Scp-1 inhibitor inactive, LMPTP block inactive, DNMT1 inh inactive, SUMO1 PPI mod inactive, STEP block inactive and CSN inh inactive.
Screening CCOC(=O)[C@H]1[C@H]2COc3ccc(Cl)cc3[C@H]2N2C(=O)CNC(=O)[C@@]12C returned Scp-1 inhibitor inactive, LMPTP block inactive, DNMT1 inh inactive, SUMO1 PPI mod inactive, STEP block inactive and CSN inh inactive.
`O=C(O)c1ccc(N=Nc2c(O)[nH]c3cc(Cl)ccc23)cc1` gave Scp-1 inhibitor 56, LMPTP block inactive, DNMT1 inh inactive, SUMO1 PPI mod inactive, STEP block inactive and CSN inh inactive.
COc1ccccc1Cc1c(-c2ccc(C)cc2)nc2ccc(Br)cn12 was read as LMPTP block inactive, DNMT1 inh inactive, SUMO1 PPI mod inactive, STEP block inactive and CSN inh 100.
`COc1ccccc1CNc1nc(NCc2cnc(C)cn2)c2sccc2n1` gave LMPTP block 80, DNMT1 inh inactive, SUMO1 PPI mod inactive, STEP block inactive and CSN inh inactive.
C[n+]1c(/C=C/c2ccc3c(c2)OCO3)ccc2ccccc21 was read as Scp-1 inhibitor 105.1, LMPTP block inactive, DNMT1 inh inactive, SUMO1 PPI mod inactive, STEP block inactive and CSN inh inactive.
